From ChEMBL document CHEMBL1143519, “2-Piperazinecarboxamides as potent and selective melanocortin subtype-4 receptor agonists” (Bioorg Med Chem Lett, 2005)

How the values were obtained:
[1] = Selectivity for human melanocortin 3 receptor over melanocortin 5 receptor expressed in CHO cells; control 6 nM; format: cell-based
[2] = molecular target: T1, Melanocortin receptor 4 (Homo sapiens, UniProt P32245); test: Inhibitory concentration to displace [125I]NDP-alpha-MSH from human melanocortin 4 receptor expressed in CHO cells; Control 19 nM; format: cell-based
[3] = molecular target: T2, Melanocortin receptor 5 (Homo sapiens, UniProt P33032); test: Concentration of compound at 50% maximum cAMP accumulation mediated by human melanocortin 5 receptor; format: functional
[4] = molecular target: Melanocortin receptor (M3 and M4) (Homo sapiens) (UniProt P32245+P41968); test: Selectivity for human melanocortin 3 receptor over melanocortin 4 receptor expressed in CHO cells; control 1 nM; format: cell-based
[5] = molecular target: T1, Melanocortin receptor 4; settings: at 10 µM
[6] = molecular target: T1, Melanocortin receptor 4; test: Concentration of compound at 50% maximum cAMP accumulation mediated by human melanocortin 4 receptor; format: functional
[7] = molecular target: T3, Melanocortin receptor 3 (Homo sapiens, UniProt P41968); settings: at 10 µM
[8] = molecular target: T2, Melanocortin receptor 5; settings: at 10 µM
[9] = species on record: Rattus norvegicus; test: Covalent binding to rat microsomal proteins after 30 min of incubation with [3H]-compound in the presence of NADPH (n=3); format: functional
In short: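 Tritium-labelled compound was incubated for 30 min with rat liver microsomes plus NADPH. Radioactivity bound covalently to microsomal protein was expressed as pmol equivalents per mg protein. Values are mean ± standard deviation of n = 3.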

[10] = molecular target: T3, Melanocortin receptor 3; test: Concentration of compound at 50% maximum cAMP accumulation mediated by human melanocortin 3 receptor; format: functional

T1 sequence (P32245 whole entry): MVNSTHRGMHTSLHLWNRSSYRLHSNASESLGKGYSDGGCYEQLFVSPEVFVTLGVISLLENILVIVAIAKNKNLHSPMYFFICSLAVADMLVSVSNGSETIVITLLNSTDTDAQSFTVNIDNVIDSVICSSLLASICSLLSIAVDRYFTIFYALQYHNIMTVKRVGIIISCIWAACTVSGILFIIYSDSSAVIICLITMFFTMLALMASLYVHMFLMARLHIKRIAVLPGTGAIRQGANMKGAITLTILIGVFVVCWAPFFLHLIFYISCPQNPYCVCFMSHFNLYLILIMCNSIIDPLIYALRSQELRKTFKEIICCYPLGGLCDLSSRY
T2 sequence (P33032 whole entry): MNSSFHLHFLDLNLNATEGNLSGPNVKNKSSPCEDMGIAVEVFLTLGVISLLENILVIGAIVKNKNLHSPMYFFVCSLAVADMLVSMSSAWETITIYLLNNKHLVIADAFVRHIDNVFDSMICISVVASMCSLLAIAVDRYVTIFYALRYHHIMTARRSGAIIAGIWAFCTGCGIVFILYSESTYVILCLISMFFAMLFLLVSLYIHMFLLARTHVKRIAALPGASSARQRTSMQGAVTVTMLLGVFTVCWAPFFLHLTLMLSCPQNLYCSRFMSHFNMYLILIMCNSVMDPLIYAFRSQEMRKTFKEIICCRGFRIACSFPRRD
T3 sequence (P41968 whole entry): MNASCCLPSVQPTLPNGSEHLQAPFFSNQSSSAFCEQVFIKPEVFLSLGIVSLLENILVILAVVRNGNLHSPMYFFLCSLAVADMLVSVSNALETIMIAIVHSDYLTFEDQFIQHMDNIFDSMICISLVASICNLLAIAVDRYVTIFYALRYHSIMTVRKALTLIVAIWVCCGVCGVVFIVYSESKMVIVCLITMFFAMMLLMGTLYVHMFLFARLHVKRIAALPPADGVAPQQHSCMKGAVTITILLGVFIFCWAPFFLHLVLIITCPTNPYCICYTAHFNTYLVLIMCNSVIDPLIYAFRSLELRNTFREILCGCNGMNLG

| SMILES | Selectivity [1] | IC50 [2] | EC50 [3] | Selectivity [4] | Accumulation [5] | EC50 [6] | Accumulation [7] | Accumulation [8] | Activity [9] | EC50 [10] |
| --- | --- | --- | --- | --- | --- | --- | --- | --- | --- | --- |
| CC(C)(C)NC(=O)C1(C2CCCCC2)CCN(C(=O)[C@@H](Cc2ccc(F)cc2)NC(=O)[C@@H]2CN[C@H](C3CC3)CN2)CC1.CC(F)(F)C(=O)O | 65 | 0.025 µM | 1.4 µM | 42 | 67% | 0.036 µM | 4% | 33% |  |  |
| CC[C@H]1CN[C@H](C(=O)N[C@H](Cc2ccc(F)cc2)C(=O)N2CCC(C(=O)NC(C)(C)C)(C3CCCCC3)CC2)CN1 | 126 | 0.003 µM | 0.71 µM | 152 | 89% | 0.005 µM | 9% | 43% |  |  |
| CC(C)(C)NC(=O)C1(C2CCCCC2)CCN(C(=O)[C@@H](Cc2ccc(F)cc2)NC(=O)[C@@H]2CN[C@H](C(C)(C)C)CN2)CC1 | 26 | 0.029 µM | 1 µM | 48 | 77% | 0.091 µM | 5% | 54% |  |  |
| CC(C)C1CNC[C@@H](C(=O)N[C@H](Cc2ccc(F)cc2)C(=O)N2CCC(C(=O)NC(C)(C)C)(C3CCCCC3)CC2)N1 (some centres undefined) | 105 | 0.011 µM |  | 81 | 92% | 0.018 µM | 4% | 10% | 216 |  |
| C[C@H]1CN[C@H](C(=O)N[C@H](Cc2ccc(F)cc2)C(=O)N2CCC(C(=O)NC(C)(C)C)(C3CCCCC3)CC2)CN1 | 87 | 0.006 µM | 0.88 µM | 86 | 79% | 0.008 µM | 6% | 42% | 50 |  |
| CC(C)(C)NC(=O)C1(C2CCCCC2)CCN(C(=O)[C@@H](Cc2ccc(F)cc2)NC(=O)[C@@H]2CN[C@@H](C3CC3)CN2)CC1 | 59 | 0.008 µM | 0.76 µM | 119 | 102% | 0.005 µM | 9% | 44% | 103 |  |
| CC(C)(C)NC(=O)C1(C2CCCCC2)CCN(C(=O)[C@@H](Cc2ccc(F)cc2)NC(=O)[C@@H]2CNC3(CC3)CN2)CC1 | 61 | 0.017 µM | 1.9 µM | 42 | 53% | 0.041 µM | 6% | 36% |  |  |
| CC(C)[C@@H]1CN[C@H](C(=O)N[C@H](Cc2ccc(F)cc2)C(=O)N2CCC(C(=O)NC(C)(C)C)(C3CCCCC3)CC2)CN1 | 49 | 0.02 µM | 1.4 µM | 61 | 77% | 0.042 µM | 6% | 41% |  |  |
| CC(C)(C)NC(=O)C1(C2CCCCC2)CCN(C(=O)[C@@H](Cc2ccc(F)cc2)NC(=O)[C@@H]2CN[C@@H](C3(C)CC3)CN2)CC1 | 40 | 0.005 µM | 0.3 µM | 99 | 95% | 0.007 µM | 10% | 62% |  |  |
| CC(C)[C@H]1CN[C@H](C(=O)N[C@H](Cc2ccc(F)cc2)C(=O)N2CCC(C(=O)NC(C)(C)C)(C3CCCCC3)CC2)CN1 | 116 | 0.004 µM | 0.34 µM | 140 | 82% | 0.003 µM | 8% | 49% | 107 |  |
| CC[C@H]1CN[C@H](C(=O)N[C@H](Cc2ccc(F)cc2)C(=O)N2CCC(C(=O)NC(C)(C)C)(C3CCCCC3)CC2)CN1C | 192 | 0.003 µM | 0.45 µM | 116 | 85% | 0.002 µM | 29% | 56% |  | 0.15 µM |
| CC(C)N(C(=O)C1(C2CCCCC2)CCN(C(=O)[C@@H](Cc2ccc(F)cc2)NC(=O)[C@@H]2CN(C)CCN2)CC1)C(C)C |  |  |  |  |  |  |  |  | 2150 |  |
| CC[C@@H]1CN[C@H](C(=O)N[C@H](Cc2ccc(F)cc2)C(=O)N2CCC(C(=O)NC(C)(C)C)(C3CCCCC3)CC2)CN1 | 75 | 0.04 µM |  | 59 | 69% | 0.15 µM | 6% | 45% |  |  |
| CC(C)(C)NC(=O)C1(C2CCCCC2)CCN(C(=O)[C@@H](Cc2ccc(F)cc2)NC(=O)[C@@H]2CN[C@@H](C(C)(C)C)CN2)CC1 | 39 | 0.005 µM | 0.36 µM | 116 | 99% | 0.007 µM | 11% | 46% |  |  |
| CC[C@@H]1CN[C@H](C(=O)N[C@H](Cc2ccc(F)cc2)C(=O)N2CCC(C(=O)NC(C)(C)C)(C3CCCCC3)CC2)CN1C | 49 | 0.046 µM | 2.4 µM | 36 | 58% | 0.33 µM | 8% | 36% |  |  |
| CC(C)(C)NC(=O)C1(C2CCCCC2)CCN(C(=O)[C@@H](Cc2ccc(F)cc2)NC(=O)[C@@H]2CN[C@H](C3(C)CC3)CN2)CC1 | 23 | 0.024 µM | 0.92 µM | 49 | 69% | 0.093 µM | 5% | 56% |  |  |
